The record followed here is PubChem BioAssay AID504649 (Molecular Libraries Program, Specialized Chemistry Center, …, 2011).

Usually IC50 stands for the concentration at which inhibition is half-maximal.

Calls of active or inactive are those of the source.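 Rule for the calls: active = half-maximal inhibitory concentration IC50 of 10 µM or lower; inactive = the rest.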 Some results are limits rather than exact numbers.

Transitional endoplasmic reticulum ATPase (Homo sapiens), sequence (P55072 whole entry, looked up): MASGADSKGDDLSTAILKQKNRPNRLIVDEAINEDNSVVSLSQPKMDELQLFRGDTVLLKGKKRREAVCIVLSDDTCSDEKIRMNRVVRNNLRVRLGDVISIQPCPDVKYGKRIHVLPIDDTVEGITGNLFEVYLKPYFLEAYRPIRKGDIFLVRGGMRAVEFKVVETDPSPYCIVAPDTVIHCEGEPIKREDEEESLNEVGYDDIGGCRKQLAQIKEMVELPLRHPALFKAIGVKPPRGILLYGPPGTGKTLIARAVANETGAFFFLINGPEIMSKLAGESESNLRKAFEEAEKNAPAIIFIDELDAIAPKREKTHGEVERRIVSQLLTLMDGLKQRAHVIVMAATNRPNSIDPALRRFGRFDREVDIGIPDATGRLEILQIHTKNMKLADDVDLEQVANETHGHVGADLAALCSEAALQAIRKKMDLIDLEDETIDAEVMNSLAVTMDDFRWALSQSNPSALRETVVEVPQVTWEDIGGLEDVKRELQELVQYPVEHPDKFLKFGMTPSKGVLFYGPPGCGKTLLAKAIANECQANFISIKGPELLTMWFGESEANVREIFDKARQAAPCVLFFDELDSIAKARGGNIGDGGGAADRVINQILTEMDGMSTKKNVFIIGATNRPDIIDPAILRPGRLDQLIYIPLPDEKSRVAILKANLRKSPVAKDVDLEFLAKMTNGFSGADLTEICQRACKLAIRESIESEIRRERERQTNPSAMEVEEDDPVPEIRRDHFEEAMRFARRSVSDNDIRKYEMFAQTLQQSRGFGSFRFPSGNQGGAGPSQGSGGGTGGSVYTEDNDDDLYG

The first experiment has as its target Transitional endoplasmic reticulum ATPase (Homo sapiens) (UniProt P55072). As to the kind of experiment: blockers of VCP-dependent reporter clearance – imaging, HeLa, UbG76V-GFP, round 3, SAR follow-up (AID 504649). The settings on record: HeLa UbG76V-GFP degradation. A digest of the protocol: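 Assay system: HeLa cells expressing UbG76V-GFP proteasome degradation reporter; times: MG132 pre-treatment 1 h, GFP imaging 70–170 min into chase; measured by: imaged GFP fluorescence intensity, ~500 cells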
`COc1cccc2c(NCc3cncs3)nc(N3CCOc4ccccc43)nc12`: the IC50 was > 20 µM (inactive).

Consider `COc1ccc2c(c1)nc(N)n2-c1nc(NCc2ccccc2)c2cccc(OC)c2n1`, for which the IC50 is 0.96 µM.

As for `COc1cccc2c(NCc3ccccc3)nc(N3CCN(C(C)=O)c4ccccc43)nc12`, the IC50 was 8 µM.

Regarding `COc1cccc2c(NCc3ccccc3)nc(N3CCNc4ccccc43)nc12`, the IC50 is 3.7 µM.

For `Nc1nc2ccccc2n1-c1nccc(NCc2ccccc2)n1`, the IC50 result was “inactive”.

`COc1cccc2c(NCc3ccccc3)nc(Nc3nc4ccccc4n3C)nc12`: the IC50 is 7.8 µM.

In the case of `CN(c1ccccc1)c1nc(NCc2ccccc2)c2ccccc2n1`, the IC50 is 9.2 µM.

In the case of `COc1cccc2c(NCc3ccccc3)nc(N3CCN(C(C)=O)CC3)nc12`, the IC50 was > 20 µM (inactive).

`c1ccc(CNc2nc(N3CCOc4ccccc43)nc3c(-c4ccccc4)cccc23)cc1`: the IC50 is 5 µM.

Consider `COc1cccc2c(NCc3ccccc3)nc(Nc3ccccc3O)nc12`, for which the IC50 was 2.8 µM.

`COc1cccc2c(NCc3ccccc3)nc(-n3c(N)nc4cc(F)ccc43)nc12`: the IC50 was 6.8 µM.

Regarding `OCCOc1cccc2c(NCc3ccccc3)nc(N3CCOc4ccccc43)nc12`, the half-maximal inhibitory concentration (IC50) is 3.8 µM.

For the molecule `COc1cccc2c(NCc3ccccc3)nc(-n3c(N)nc4c(C)cccc43)nc12`, the IC50 is 2.6 µM.

As for `N#CCOc1cccc2c(NCc3ccccc3)nc(N3CCOc4ccccc43)nc12`, the IC50 is 7.7 µM.

On to `Cc1nc(N2CCOc3ccccc32)nc(NCc2ccccc2)c1C`, for which the IC50 result is “inactive”.

Turning to `Oc1cccc2c(NCc3ccccc3)nc(N3CCOc4ccccc43)nc12`, the IC50 is 7.7 µM.

As to `Nc1nc2ccccc2n1-c1nc2c(c(NCc3ccccc3)n1)CCCC2`, the IC50 was 1.8 µM.

Regarding `COc1ccc(-c2cccc3c(NCc4ccccc4)nc(N4CCOc5ccccc54)nc23)cc1`, the IC50 was 9 µM.

Turning to `COc1cccc2c(NCc3cccs3)nc(N3CCOc4ccccc43)nc12`, the IC50 was 3 µM.

`COc1cccc2c(NCc3ccccc3)nc(-n3c(N)nc4cc(Cl)c(Cl)cc43)nc12`: the IC50 is > 20 µM (inactive).

In the case of `COc1cccc2c(NCc3ccccc3)nc(NCC3CCCCC3)nc12`, the IC50 is 4.2 µM.

On to `CCN(CC)CCOc1cccc2c(NCc3ccccc3)nc(N3CCOc4ccccc43)nc12`, for which the IC50 is 5.3 µM.

Turning to `COc1cccc2c(NCc3ccccc3)nc(Nc3cccc(Cl)c3)nc12`, the IC50 is 5.4 µM.

On to `COc1cccc2c(NCc3ccccc3)nc(-n3c(N)nc4c(F)cccc43)nc12`, for which the IC50 was 5.4 µM.

As for `COc1cccc2c(NCc3ccccc3)nc(NC(C)c3ccccc3)nc12` (stereo not given), the IC50 is 2.1 µM.

As to `Nc1nc2ccccc2n1-c1nc(NCc2ccccc2)c2ccccc2n1`, the IC50 was 2.9 µM.

As for `COc1cccc2c(NCc3ccc(F)cc3)nc(N3CCOc4ccccc43)nc12`, the IC50 is 3.7 µM.

`COc1cccc2c(NCc3ccccc3)nc(Nc3cc(C)cc(F)c3)nc12`: the IC50 was 7.1 µM.

For the molecule `c1ccc2c(c1)OCCN2c1nc(N2CCOc3ccccc32)c2ccccc2n1`, the half-inhibitory concentration (IC50) is 8.1 µM.

For `COc1cccc2c(NCc3ccccc3O)nc(N3CCOc4ccccc43)nc12`, the IC50 was 6 µM.

Consider `CC(C)Nc1nc(Nc2cccc(Cl)c2)nc2ccccc12`, for which the IC50 result is “inactive”.

Turning to `COCCOc1cccc2c(NCc3ccccc3)nc(N3CCOc4ccccc43)nc12`, the IC50 is 6.5 µM.

In the case of `COc1cccc2c(NCc3ccccc3N(C)C)nc(N3CCOc4ccccc43)nc12`, the IC50 was 4.5 µM.

For the molecule `COc1cccc2c(NCc3ccccc3)nc(N(C)Cc3ccccc3)nc12`, the IC50 is > 20 µM (inactive).

With `COc1cccc2c(NCc3ccc(O)cc3)nc(N3CCOc4ccccc43)nc12`, the IC50 was 7.3 µM.

In the case of `COc1cccc2c(NCc3ccccc3)nc(-n3c(N)nc4cc(C)ccc43)nc12`, the IC50 is 2.5 µM.

Turning to `COc1cccc2c(NCc3ccccc3)nc(-n3c(N)nc4ccccc43)nc12`, the IC50 is 0.9 µM.

Turning to `COc1cccc2c(NCc3ccccc3)nc(NCc3cccs3)nc12`, the IC50 was 1.8 µM.

Turning to `COc1cccc2c(NCc3ccccc3)nc(-n3c(=O)oc4ccccc43)nc12`, the IC50 was 5 µM.

Consider `Clc1ccccc1-c1nc(N2CCCc3ccccc32)c2ccccc2n1`, for which the IC50 entry was “inactive”.

For `c1ccc(CNc2nc(N3CCc4ccccc4C3)nc3ccccc23)cc1`, the IC50 is 7 µM.

On to `COc1cccc2c(NCc3ccccc3)nc(Nc3cccc(F)c3)nc12`, for which the IC50 is 4.8 µM.

For the molecule `COc1cccc2c(NCc3ccccc3)nc(Nc3nc4ccccc4s3)nc12`, the IC50 entry is “inactive”.

Turning to `COc1cccc2c(NCc3ccccc3)nc(NCc3cncs3)nc12`, the IC50 entry is “inactive”.

As for `COc1cccc2c(NCc3ccccn3)nc(N3CCNc4ccccc43)nc12`, the IC50 result is “inactive”.

As for `COc1cccc2c(NCc3ccccc3)nc(N3CCOc4ccccc43)nc12`, the IC50 is 3.3 µM.

With `COc1cccc2c(NCc3ccccn3)nc(N3CCOc4ccccc43)nc12`, the IC50 result was “inactive”.

On to `COc1cccc2c(NCC3CCCCC3)nc(N3CCOc4ccccc43)nc12`, for which the IC50 is 8.2 µM.

Regarding `c1ccc(CNc2nc(N3CCOc4ccccc43)nc3ccsc23)cc1`, the IC50 was 6.4 µM.

Regarding `c1ccc(CNc2nc(N3CCOc4ccccc43)nc3c2CCCC3)cc1`, the IC50 is 3.5 µM.

Consider `COc1cccc2c(NCc3cccc(N(C)C)c3)nc(N3CCOc4ccccc43)nc12`, for which the IC50 result is “inactive”.

Turning to `COc1cccc2c(NCc3ccccc3)nc(N3CCN(C)c4ccccc43)nc12`, the IC50 was 7.8 µM.

Staying with this experiment, now noted: HeLa UbG76V-GFP degradation, at 20 µM (top of the series).
Regarding `COc1cccc2c(NCc3ccccc3)nc(-n3c(N)nc4cc(C)c(C)cc43)nc12`, the inhibition entry is “inactive”.

On to `COc1cccc2c(NCc3ccccc3)nc(-n3cnc4ccccc43)nc12`, for which the inhibition result is “inactive”.

`COc1cccc2c(NCc3ccccc3)nc(NC(N)=O)nc12`: the inhibition result was “inactive”.
